Source: article PMC11365375 (Acta Pharmaceutica Sinica. B, 2024)

Experiments:
H460^WT cells = assay: Cell proliferation assay; type: cell-based; settings: Homo sapiens, 72 h, read-out: H460^WT (IC50, μmol/L)
Outline: (§1)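 Human NCI-H460 NSCLC cells engineered to express wild-type or R231Q DOT1L (aa 1–416) were grown in RPMI 1640 with 10% FBS. Cells were seeded in 96-well plates and exposed to a range of test compound concentrations for 72 h at 37 °C, 5% CO₂. Growth was read by CCK-8 on a plate reader, and IC50 values were derived from the dose–response.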

H460^R231Q cells = assay: Cell proliferation assay; type: cell-based, human; settings: for IC50: Homo sapiens, 72 h, read-out: H460^R231Q (IC50, μmol/L)
Outline: as §1

[1] = tested on: DOT1L^R231Q mediated H3K79me2 level in H460^R231Q cells; assay: Quantitative Western blot analysis of H3K79me2 level in H460^R231Q cells; type: cell-based, human
Outline: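 H460^R231Q cells were treated with test compound, and histones were extracted with a total histone extraction kit; protein was quantified by BCA. Extracts were resolved on 8–15% SDS-PAGE, transferred to PVDF and probed for H3K79me2 and histone H3, with ECL/X-ray film detection. Band densities were quantified, and H3K79me2 was normalised to H3. The dimethylation index was the compound value divided by the SGC0946 (positive control) value.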

[2] = cited from earlier work
H460^R231Q = settings: R231Q group, in vivo; cited from earlier work
H460^WT = settings: WT group, in vivo; cited from earlier work
DOT1L^WT = DOT1L^WT (Homo sapiens, UniProt Q8TEK3); assay: DOT1L^WT methyltransferase assay; type: biochemical
DOT1L^WT, sequence (Q8TEK3 whole entry): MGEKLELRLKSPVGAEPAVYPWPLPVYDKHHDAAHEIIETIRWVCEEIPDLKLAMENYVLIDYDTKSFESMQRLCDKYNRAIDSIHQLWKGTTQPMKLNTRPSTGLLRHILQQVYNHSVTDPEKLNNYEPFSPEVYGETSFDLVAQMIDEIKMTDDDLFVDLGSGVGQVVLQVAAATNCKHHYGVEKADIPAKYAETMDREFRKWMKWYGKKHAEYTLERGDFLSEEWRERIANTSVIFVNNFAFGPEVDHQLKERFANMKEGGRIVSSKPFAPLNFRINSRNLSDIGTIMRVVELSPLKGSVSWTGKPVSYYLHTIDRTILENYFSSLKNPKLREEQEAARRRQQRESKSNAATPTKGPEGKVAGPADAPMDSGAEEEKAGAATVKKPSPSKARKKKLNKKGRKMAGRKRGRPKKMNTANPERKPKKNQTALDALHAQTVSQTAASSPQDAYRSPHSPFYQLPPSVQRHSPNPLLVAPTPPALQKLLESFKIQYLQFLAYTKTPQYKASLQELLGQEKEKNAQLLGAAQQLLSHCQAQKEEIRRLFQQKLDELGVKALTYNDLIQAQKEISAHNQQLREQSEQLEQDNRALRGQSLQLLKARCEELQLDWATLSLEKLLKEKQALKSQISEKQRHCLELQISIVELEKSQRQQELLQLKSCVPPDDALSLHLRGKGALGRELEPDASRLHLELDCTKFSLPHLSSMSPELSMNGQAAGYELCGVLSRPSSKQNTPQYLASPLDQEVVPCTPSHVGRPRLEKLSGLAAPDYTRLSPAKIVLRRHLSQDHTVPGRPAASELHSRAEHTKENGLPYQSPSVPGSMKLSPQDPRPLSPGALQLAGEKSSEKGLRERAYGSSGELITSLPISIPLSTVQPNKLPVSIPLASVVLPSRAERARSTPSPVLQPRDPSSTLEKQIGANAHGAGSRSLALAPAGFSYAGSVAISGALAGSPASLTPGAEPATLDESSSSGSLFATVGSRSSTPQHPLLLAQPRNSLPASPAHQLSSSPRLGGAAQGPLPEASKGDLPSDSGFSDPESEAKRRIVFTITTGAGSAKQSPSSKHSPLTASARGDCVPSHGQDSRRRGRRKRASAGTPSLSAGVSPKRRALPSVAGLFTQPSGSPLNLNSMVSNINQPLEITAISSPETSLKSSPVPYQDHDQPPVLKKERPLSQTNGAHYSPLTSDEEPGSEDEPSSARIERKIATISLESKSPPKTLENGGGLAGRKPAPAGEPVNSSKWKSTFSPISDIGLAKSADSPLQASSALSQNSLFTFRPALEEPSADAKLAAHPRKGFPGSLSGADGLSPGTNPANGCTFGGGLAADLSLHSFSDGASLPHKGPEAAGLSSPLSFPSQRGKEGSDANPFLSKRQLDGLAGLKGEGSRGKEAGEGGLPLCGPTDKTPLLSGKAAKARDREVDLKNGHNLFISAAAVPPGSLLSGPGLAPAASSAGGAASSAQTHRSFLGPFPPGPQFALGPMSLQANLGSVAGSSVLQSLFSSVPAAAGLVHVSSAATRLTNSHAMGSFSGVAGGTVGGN
Outline: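 Commercial wild-type DOT1L was preincubated with test compound, 1% DMSO vehicle or SGC0946 positive control for 15 min at 25 °C. Nucleosomes plus SAM were added for 60 min, then detection buffer for 10 min, then anti-SAH-Lumi4-Tb and SAH-d2 for 60 min, all at 25 °C. The TR-FRET 665/620 nm ratio was read. % inhibition was scaled between vehicle and positive control; dose–response in duplicate, fitted for IC50.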

[3] = tested on: H3K27me3, H3K9me2, H3K4me1 and H3K36me2 levels; assay: WB analysis of common histone H3 modifications in H460^R231Q cells; type: cell-based, human; settings: Fig. 7
Outline: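 H460^R231Q cells were treated with test compound alongside an SGC0946 positive control. Histone extracts (or RIPA lysates with protease/phosphatase inhibitors) were quantified by BCA, separated on 8–15% SDS-PAGE and blotted to PVDF. Blots were probed for H3K27me3, H3K9me2, H3K4me1 and H3K36me2 and detected by ECL on X-ray film. Membranes were stripped and reprobed for proteins of similar size.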

| IC50 (H460^R231Q cells) | Compound | also measured |
| --- | --- | --- |
| 77.6 ± 3.18 µmol/L | CN(C[C@H]1O[C@@H](n2cnc3c(N)ncnc32)[C@H](O)[C@@H]1O)C1CC2CN(C(=O)Nc3ccc(C(C)(C)C)cc3)CC2C1 (some centres unmarked) [Compound 1] | IC50 (H460^WT cells): > 100 µmol/L |
| 40.1 ± 3.73 µmol/L | CC(C)N(C[C@H]1O[C@@H](n2cnc3c(N)ncnc32)[C@H](O)[C@@H]1O)C1CC2CN(C(=O)Nc3ccc(C(C)(C)C)cc3)CC2C1 (some centres unmarked) [Compound 2] | IC50 (H460^WT cells): > 100 µmol/L |
| 48.8 ± 2.76 µmol/L | CC(C)N(C[C@H]1O[C@@H](n2cnc3c(N)ncnc32)[C@H](O)[C@@H]1O)C1CC2CN(C(=O)Nc3ccc(Br)cc3)CC2C1 (some centres unmarked) [Compound 3] | IC50 (H460^WT cells): > 100 µmol/L |
| 60 ± 5.84 µmol/L | COc1ccc(NC(=O)N2CC3CC(N(C[C@H]4O[C@@H](n5cnc6c(N)ncnc65)[C@H](O)[C@@H]4O)C(C)C)CC3C2)cc1 (some centres unmarked) [Compound 4] | IC50 (H460^WT cells): > 100 µmol/L |
| 37.9 ± 3.09 µmol/L | CC(C)N(C[C@H]1O[C@@H](n2cnc3c(N)ncnc32)[C@H](O)[C@@H]1O)C1CC2CN(C(=O)Nc3ccc(NC(=O)C(C)(C)C)cc3)CC2C1 (some centres unmarked) [Compound 5] | IC50 (H460^WT cells): > 100 µmol/L; inhibitory activity against DOT1L^R231Q in WB assay ([1]; H3K79me2 level, H460^R231Q cells): moderate inhibitory activity |
| 85.8 ± 6.87 µmol/L | COc1ccc(CN2CC3CC(N(C[C@H]4O[C@@H](n5cnc6c(N)ncnc65)[C@H](O)[C@@H]4O)C(C)C)CC3C2)cc1Br (some centres unmarked) [Compound 8] | IC50 (H460^WT cells): > 100 µmol/L |
| 95.9 ± 4.26 µmol/L | COc1cc(CN2CC3CC(N(C[C@H]4O[C@@H](n5cnc6c(N)ncnc65)[C@H](O)[C@@H]4O)C(C)C)CC3C2)cc(OC)c1OC (some centres unmarked) [Compound 10] | IC50 (H460^WT cells): > 100 µmol/L |
| 68.2 ± 3.03 µmol/L | CC(C)N(C[C@H]1O[C@@H](n2cnc3c(N)ncnc32)[C@H](O)[C@@H]1O)C1CC2CN(Cc3c(F)cc(Br)cc3F)CC2C1 (some centres unmarked) [Compound 11] | IC50 (H460^WT cells): > 100 µmol/L |
| > 100 µmol/L | CC(C)N(CCC1CC2CN(C(=O)Nc3ccc(C(C)(C)C)cc3)CC2C1)C[C@H]1O[C@@H](n2cnc3c(N)ncnc32)[C@H](O)[C@@H]1O (some centres unmarked) [Compound 12] |  |
| 87.2 ± 7.63 µmol/L | CC(C)N(CCC1CC2CN(C(=O)Nc3ccc(Br)cc3)CC2C1)C[C@H]1O[C@@H](n2cnc3c(N)ncnc32)[C@H](O)[C@@H]1O (some centres unmarked) [Compound 13] |  |
| > 100 µmol/L | CC(C)N(CCC1CC2CN(C(=O)Nc3ccc(NC(=O)C(C)(C)C)cc3)CC2C1)C[C@H]1O[C@@H](n2cnc3c(N)ncnc32)[C@H](O)[C@@H]1O (some centres unmarked) [Compound 14] |  |
| 96.6 ± 5.07 µmol/L | CC(C)N(CCC1CC2CN(Cc3ccc(C#N)cc3)CC2C1)C[C@H]1O[C@@H](n2cnc3c(N)ncnc32)[C@H](O)[C@@H]1O (some centres unmarked) [Compound 16] |  |
| 82 ± 3.25 µmol/L | CC(C)N(CCC1CC2CN(Cc3ccc(F)c(F)c3)CC2C1)C[C@H]1O[C@@H](n2cnc3c(N)ncnc32)[C@H](O)[C@@H]1O (some centres unmarked) [Compound 17] |  |
| > 100 µmol/L | COC(=O)CN(C[C@H]1O[C@@H](n2cnc3c(N)ncnc32)[C@H](O)[C@@H]1O)C1CC2CN(C(=O)Nc3ccc(NC(=O)C(C)(C)C)cc3)CC2C1 (some centres unmarked) [Compound 19] |  |
| 52.7 ± 2.99 µmol/L | CC(C)(C)C(=O)Nc1ccc(NC(=O)N2CC3CC(N(CC(=O)NC4CC4)C[C@H]4O[C@@H](n5cnc6c(N)ncnc65)[C@H](O)[C@@H]4O)CC3C2)cc1 (some centres unmarked) [Compound 20] |  |
| 72.5 ± 4.5 µmol/L | CN(C)C(=O)CN(C[C@H]1O[C@@H](n2cnc3c(N)ncnc32)[C@H](O)[C@@H]1O)C1CC2CN(C(=O)Nc3ccc(NC(=O)C(C)(C)C)cc3)CC2C1 (some centres unmarked) [Compound 21] |  |
| 44.6 ± 3.87 µmol/L | CC(C)(C)C(=O)Nc1ccc(NC(=O)N2CC3CC(N(CC(=O)N4CCSCC4)C[C@H]4O[C@@H](n5cnc6c(N)ncnc65)[C@H](O)[C@@H]4O)CC3C2)cc1 (some centres unmarked) [Compound 22] |  |

Continued, compound first:

| Compound | IC50 (H460^R231Q cells) | also measured |
| --- | --- | --- |
| CN(C[C@H]1O[C@@H](n2cnc3c(N)ncnc32)[C@H](O)[C@@H]1O)C1CCN(Cc2nc3cc(NC(=O)C(C)(C)C)ccc3[nH]2)CC1 [Compound 23] | 34.8 ± 1.92 µmol/L |  |
| COC(=O)CN(C[C@H]1O[C@@H](n2cnc3c(N)ncnc32)[C@H](O)[C@@H]1O)C1CCN(Cc2nc3cc(NC(=O)C(C)(C)C)ccc3[nH]2)CC1 [Compound 24] | 94 ± 7.07 µmol/L |  |
| CN(C)C(=O)CN(C[C@H]1O[C@@H](n2cnc3c(N)ncnc32)[C@H](O)[C@@H]1O)C1CCN(Cc2nc3cc(NC(=O)C(C)(C)C)ccc3[nH]2)CC1 [Compound 25] | 70 ± 2.44 µmol/L |  |
| CC(C)(C)C(=O)Nc1ccc2nc(CN3CCC(N(CC(=O)N4CCCC4)C[C@H]4O[C@@H](n5cnc6c(N)ncnc65)[C@H](O)[C@@H]4O)CC3)[nH]c2c1 [Compound 26] | 46.7 ± 2.69 µmol/L |  |
| CC1CCN(C(=O)CN(C[C@H]2O[C@@H](n3cnc4c(N)ncnc43)[C@H](O)[C@@H]2O)C2CCN(Cc3nc4ccc(NC(=O)C(C)(C)C)cc4[nH]3)CC2)CC1 [Compound 27] | 46.7 ± 3.7 µmol/L |  |
| CC(C)(C)C(=O)Nc1ccc2nc(CN3CCC(N(CC(=O)N4CCC(O)CC4)C[C@H]4O[C@@H](n5cnc6c(N)ncnc65)[C@H](O)[C@@H]4O)CC3)[nH]c2c1 [Compound 28] | 22.5 ± 1.81 µmol/L |  |
| CCN1CCN(C(=O)CN(C[C@H]2O[C@@H](n3cnc4c(N)ncnc43)[C@H](O)[C@@H]2O)C2CCN(Cc3nc4ccc(NC(=O)C(C)(C)C)cc4[nH]3)CC2)CC1 [Compound 29] | 29.2 ± 1.63 µmol/L |  |
| CC(C)(C)C(=O)Nc1ccc2nc(CN3CCC(N(CC(=O)N4CCOCC4)C[C@H]4O[C@@H](n5cnc6c(N)ncnc65)[C@H](O)[C@@H]4O)CC3)[nH]c2c1 [Compound 30] | 46.1 ± 3 µmol/L |  |
| CC(C)(C)C(=O)Nc1ccc2nc(CN3CCC(N(CC(=O)NCc4ccco4)C[C@H]4O[C@@H](n5cnc6c(N)ncnc65)[C@H](O)[C@@H]4O)CC3)[nH]c2c1 [Compound 31] | > 100 µmol/L |  |
| CC(C)(C)C(=O)Nc1ccc2[nH]c(CN3CCC(N(CCC(=O)NCC4CCCO4)C[C@H]4O[C@@H](n5cnc6c(N)ncnc65)[C@H](O)[C@@H]4O)CC3)nc2c1 (some centres unmarked) [Compound 32] | 96.5 ± 5.45 µmol/L |  |
| CC(C)NC(=O)CCN(C[C@H]1O[C@@H](n2cnc3c(N)ncnc32)[C@H](O)[C@@H]1O)C1CCN(Cc2nc3cc(NC(=O)C(C)(C)C)ccc3[nH]2)CC1 [Compound 33] | 73 ± 5.07 µmol/L |  |
| CC(C)(C)C(=O)Nc1ccc2[nH]c(CN3CCC(N(CCC(=O)N4CCS(=O)(=O)CC4)C[C@H]4O[C@@H](n5cnc6c(N)ncnc65)[C@H](O)[C@@H]4O)CC3)nc2c1 [Compound 34] | 59.4 ± 4.38 µmol/L |  |
| CC(C)(C)C(=O)Nc1ccc2[nH]c(CN3CCC(N(CCC(=O)N4CCSCC4)C[C@H]4O[C@@H](n5cnc6c(N)ncnc65)[C@H](O)[C@@H]4O)CC3)nc2c1 [Compound 35] | 18.6 ± 0.94 µmol/L |  |
| CC(C)(C)C(=O)Nc1ccc2[nH]c(CN3CCC(N(CCCN4CCC(O)CC4)C[C@H]4O[C@@H](n5cnc6c(N)ncnc65)[C@H](O)[C@@H]4O)CC3)nc2c1 [Compound 36] | 8.76 ± 0.61 µmol/L | H3K79me2 level mediated by DOT1L^R231Q ([1]; 5 μmol/L, WB): significantly reduced |
| CC1CCN(CCCN(C[C@H]2O[C@@H](n3cnc4c(N)ncnc43)[C@H](O)[C@@H]2O)C2CCN(Cc3nc4cc(NC(=O)C(C)(C)C)ccc4[nH]3)CC2)CC1 [Compound 38] | 43.1 ± 1.88 µmol/L |  |
| CCN1CCN(CCCN(C[C@H]2O[C@@H](n3cnc4c(N)ncnc43)[C@H](O)[C@@H]2O)C2CCN(Cc3nc4cc(NC(=O)C(C)(C)C)ccc4[nH]3)CC2)CC1 [Compound 39] | 27.6 ± 1.31 µmol/L | fold decreased activity against H460^R231Q cells (H460^R231Q cells; versus 37): 4 fold |
| COC(=O)C1CCN(CCCN(C[C@H]2O[C@@H](n3cnc4c(N)ncnc43)[C@H](O)[C@@H]2O)C2CCN(Cc3nc4cc(NC(=O)C(C)(C)C)ccc4[nH]3)CC2)CC1 [Compound 40] | 55.3 ± 5.49 µmol/L |  |
| COC1(OC)CCN(CCCN(C[C@H]2O[C@@H](n3cnc4c(N)ncnc43)[C@H](O)[C@@H]2O)C2CCN(Cc3nc4cc(NC(=O)C(C)(C)C)ccc4[nH]3)CC2)CC1 [Compound 41] | 32.5 ± 3.56 µmol/L |  |
| CCN(CC)CCCN(C[C@H]1O[C@@H](n2cnc3c(N)ncnc32)[C@H](O)[C@@H]1O)C1CCN(Cc2nc3ccc(NC(=O)C(C)(C)C)cc3[nH]2)CC1 [Compound 42] | 73.3 ± 3.18 µmol/L |  |
| CC(C)N(C[C@H]1O[C@@H](n2cnc3c(N)ncnc32)[C@H](O)[C@@H]1O)[C@H]1C[C@@H](CCc2nc3cc(C(C)(C)C)ccc3[nH]2)C1 [EPZ5676] |  | clearance [2]: 68 mL/min/kg; oral bioavailability (F) [2]: 0% |
| CC(C)N(CCCNC(=O)Nc1ccc(C(C)(C)C)cc1)C[C@H]1O[C@@H](n2cc(Br)c3c(N)ncnc32)[C@H](O)[C@@H]1O [SGC0946] | 38 ± 5.24 µmol/L | TGI (H460^R231Q): 26.5%; IC50 (H460^WT cells): 9.18 ± 0.11 µmol/L; TGI (H460^WT): 44.4%; IC50 (DOT1L^WT): 0.0184 µM; H3K79me2 level (WB of common histone H3 modifications) ([1]; H460^R231Q cells, Fig. 7): decrease; H3K27me3, H3K9me2, H3K4me1 and H3K36me2 levels [3]: remained relatively unchanged |
